Measured values: ChEMBL document CHEMBL1131245, “Selective inhibitors of monoamine oxidase (MAO). 5. 1-Substituted phenoxathiin inhibitors containing no nitrogen that inhibit MAO A by binding it to a hydrophobic site” (J Med Chem, 1998)

Legend:
[1] = target: T1, Amine oxidase [flavin-containing] A (Rattus norvegicus, UniProt P21396); assay: The inhibitory concentration against Monoamine oxidase A
T1 sequence (P21396 whole entry): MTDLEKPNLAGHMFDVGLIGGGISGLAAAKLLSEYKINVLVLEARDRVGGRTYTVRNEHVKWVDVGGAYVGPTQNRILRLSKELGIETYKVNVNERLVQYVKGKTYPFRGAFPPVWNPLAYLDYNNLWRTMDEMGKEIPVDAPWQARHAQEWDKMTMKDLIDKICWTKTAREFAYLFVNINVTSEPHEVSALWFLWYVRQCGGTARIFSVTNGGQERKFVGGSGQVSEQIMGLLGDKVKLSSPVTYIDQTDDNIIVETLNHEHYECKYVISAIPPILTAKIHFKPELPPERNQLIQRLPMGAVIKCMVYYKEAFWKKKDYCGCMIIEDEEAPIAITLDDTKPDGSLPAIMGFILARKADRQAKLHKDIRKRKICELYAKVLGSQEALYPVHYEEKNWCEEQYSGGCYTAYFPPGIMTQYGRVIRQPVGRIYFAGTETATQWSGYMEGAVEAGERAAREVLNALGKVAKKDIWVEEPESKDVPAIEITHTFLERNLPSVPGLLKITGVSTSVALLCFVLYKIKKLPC
How it was run: (§1)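 Radiometric MAO assay with [3H]serotonin and [14C]phenethylamine as substrates. Each inhibitor concentration was run in triplicate, and SEM of percent inhibition was within 5% of means. IC50 was estimated visually from plots of mean percent inhibition against log inhibitor concentration.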

[2] = target: T2, Amine oxidase [flavin-containing] B (Rattus norvegicus, UniProt P19643); assay: Percentage inhibition of Monoamine oxidase B (MAO-B) at 1 uM concentration; how it was run: as §1
T2 sequence (P19643 whole entry): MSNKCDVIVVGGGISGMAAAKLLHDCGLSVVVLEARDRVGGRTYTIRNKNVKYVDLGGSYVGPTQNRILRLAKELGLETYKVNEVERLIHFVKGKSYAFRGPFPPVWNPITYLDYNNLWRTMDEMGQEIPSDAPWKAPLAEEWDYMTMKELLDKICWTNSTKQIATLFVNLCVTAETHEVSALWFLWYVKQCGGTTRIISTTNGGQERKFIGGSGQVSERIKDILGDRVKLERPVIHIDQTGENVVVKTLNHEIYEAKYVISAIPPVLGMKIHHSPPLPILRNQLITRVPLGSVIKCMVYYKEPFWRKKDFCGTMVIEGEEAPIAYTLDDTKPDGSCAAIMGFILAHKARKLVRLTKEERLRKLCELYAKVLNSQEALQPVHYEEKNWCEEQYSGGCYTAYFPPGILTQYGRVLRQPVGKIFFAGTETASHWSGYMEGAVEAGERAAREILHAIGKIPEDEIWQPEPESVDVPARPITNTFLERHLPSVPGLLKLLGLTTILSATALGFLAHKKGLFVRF

[3] = target: T2, Amine oxidase [flavin-containing] B; assay: Inhibitory concentration of compound against monoamine oxidase B; how it was run: as §1
[4] = target: T1, Amine oxidase [flavin-containing] A; assay: Inhibitory concentration against monoamine oxidase A.; how it was run: as §1
[5] = target: T2, Amine oxidase [flavin-containing] B; assay: Percentage inhibition of Monoamine oxidase B (MAO-B) activity at 0.1 uM concentration; how it was run: as §1
[6] = target: T1, Amine oxidase [flavin-containing] A; assay: In vivo inhibitory activity against Monoamine oxidase A of rat brain; assay type: functional, organism-based
[7] = target: T2, Amine oxidase [flavin-containing] B; assay: Compound was evaluated for percent inhibition against Monoamine oxidase B at <10 uM concentration; how it was run: as §1
[8] = target: T2, Amine oxidase [flavin-containing] B; assay: Compound was evaluated for percent inhibition against Monoamine oxidase B at 0.01 uM concentration; how it was run: as §1
[9] = target: T2, Amine oxidase [flavin-containing] B; assay: Compound was evaluated for percent inhibition against Monoamine oxidase B at 10 uM concentration; how it was run: as §1
[10] = target: T1, Amine oxidase [flavin-containing] A; assay: Compound was evaluated for percent inhibition against Monoamine oxidase A at 10 uM concentration; how it was run: as §1
[11] = target: T2, Amine oxidase [flavin-containing] B; assay: Compound was evaluated for percent inhibition against Monoamine oxidase B; how it was run: as §1
[12] = target: T1, Amine oxidase [flavin-containing] A; assay: Percent inhibition against monoamine oxidase A at 1 uM concentration.; how it was run: as §1
[13] = target: T2, Amine oxidase [flavin-containing] B; assay: Compound was evaluated for percent inhibition against Monoamine oxidase B at 3 uM concentration; how it was run: as §1

SMILES	IC50 [1] [nM]	inhibition at 1 µM [2] [%]	IC50 [4] [nM]	also measured
CC(=O)Oc1ccc2c(c1)S(=O)(=O)c1ccccc1O2	500	19		
O=S1(=O)c2ccccc2Oc2cccc(C(O)CO)c21 (stereo in doubt; 45)			2000	IC50 [3]: 30000 nM
O=S1(=O)c2ccccc2Oc2cccc(CBr)c21	100			inhibition at 0.1 µM [5]: 0%
CCc1cccc2c1S(=O)(=O)c1ccccc1O2			70	ED80 [6]: 8 mg/kg; inhibition at 0.1 µM [5]: 0%
CCc1cccc2c(=O)c3ccccc3sc12	2000	10		
Cc1ccc2c(c1)Oc1ccccc1S2.Cc1cccc2c1Sc1ccccc1O2	610			Inhibition [7]: 9%
O=S1(=O)c2ccccc2Oc2cccc(C(O)CO)c21 (stereo in doubt; 44)				IC50 [3]: 30000 nM
CCc1ccc2c(c1)S(=O)(=O)c1ccccc1O2			7	inhibition at 0.01 µM [8]: 0%
O=C(O)Cc1cccc2c1S(=O)(=O)c1ccccc1O2				inhibition at 10 µM [9]: 0%; inhibition at 10 µM [10]: 22%
CC(O)c1cccc2c1S(=O)(=O)c1ccccc1O2 (stereo in doubt; 34)			2500	Inhibition [11]: 0%
Cc1cccc2c(=O)c3ccccc3sc12	1400	0		
Cc1cccc2c1[S+]([O-])c1ccccc1O2 (stereo unspecified)			1000	inhibition at 10 µM [9]: 0%
CCc1ccc2c(c1)Oc1ccccc1S2	300	8		
Cc1ccc(Cl)c2c(=O)c3ccccc3sc12		0		inhibition at 1 µM [12]: 55%
Cc1ccc2c(c1)[S+]([O-])c1ccccc1O2 (stereo unspecified)		8		inhibition at 1 µM [12]: 11%
CC(O)c1cccc2c1S(=O)(=O)c1ccccc1O2 (stereo in doubt; 35)			250	inhibition at 3 µM [13]: 7%
CCCCCc1cccc2c1S(=O)(=O)c1ccccc1O2		4		inhibition at 1 µM [12]: 42%
Cc1ccc(Cl)c2sc3ccccc3c(=O)c12		0		inhibition at 1 µM [12]: 34%
